# The source made the active and inactive calls.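 The calls were made as follows, unless noted: active = NADPH fluorescence slope more negative than the mean of all samples by about 3 SD, 99.7% confidence; inactive = the rest.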
# Key:
# [1] = inhibitors of TNFa-induced NFkB p65 translocation, primary screen, imaging, HUVEC, MLSMR starter and 10KST1 sets (AID 438;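 active = inhibition above 20% together with a positive visual image hit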;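 also: compound added about 3h40 before a 20 min TNFalpha stimulation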;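 as to inhibition: signal is the nuclear over cytoplasmic p65 intensity ratio per well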); settings: HUVEC TNFa-induced p65 nuclear translocation; cell count: measured here: nuclei count (cytotoxicity indicator), at 2.08 µM; inhibition: at 2 µM, stronger effect = higher value, 0% TNFa-plus-vehicle, 100% no-TNFa wells
# [2] = inhibitors of mutant huntingtin aggregation, primary screen, imaging, exon1htt(103Q)mCFP cells, high-content imaging (AID 483;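 active = visual image review flags a hit and inhibition of aggregation exceeds 20%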;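 also: compound exposure lasted 3 days before fixation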;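 as to nuclei count: percent of the per-plate median nuclei count of sample wells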); settings: exon1htt(103Q)mCFP cell line, aggregate imaging, at 2 µM; inhibition of aggregation: stronger effect = higher value; nuclei count: measured here: cell count, toxicity
# [3] = inhibitors of E-selectin induction by TNFa, primary screen, imaging, HUVEC, immunofluorescence, MLSMR starter and 10KST1 sets (AID 487;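 active = visually confirmed hit in the image check and inhibition above 20%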;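 as to inhibition: signal is fraction of cell area covered by stained E-selectin grains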;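 as to nuclei count: 100% = median nuclei count of all wells on the same plate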); settings: HUVEC TNFalpha-induced E-selectin immunofluorescence imaging, at 2 µM; inhibition: stronger effect = higher value; nuclei count: measured here: cell number, toxicity
# [4] = target: Voltage-gated potassium channel subunit beta-2 (Rattus norvegicus) (UniProt P62483); test: KvBeta enzyme negative modulators, primary screen, biochemical, NADPH fluorescence (AID 622;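 active = fluorescence slope higher than the sample average by over 3 SD, cut at about -0.22 in these data, passing the limit was not always enough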;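 also: slope of raw intensity against log time taken from 70 to 1610 s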); settings: recombinant KvBeta, 4-cyanobenzaldehyde reduction, at 10 µM, stronger effect = higher value
# Sequence of Voltage-gated potassium channel subunit beta-2 (Rattus norvegicus) (P62483 whole entry, looked up): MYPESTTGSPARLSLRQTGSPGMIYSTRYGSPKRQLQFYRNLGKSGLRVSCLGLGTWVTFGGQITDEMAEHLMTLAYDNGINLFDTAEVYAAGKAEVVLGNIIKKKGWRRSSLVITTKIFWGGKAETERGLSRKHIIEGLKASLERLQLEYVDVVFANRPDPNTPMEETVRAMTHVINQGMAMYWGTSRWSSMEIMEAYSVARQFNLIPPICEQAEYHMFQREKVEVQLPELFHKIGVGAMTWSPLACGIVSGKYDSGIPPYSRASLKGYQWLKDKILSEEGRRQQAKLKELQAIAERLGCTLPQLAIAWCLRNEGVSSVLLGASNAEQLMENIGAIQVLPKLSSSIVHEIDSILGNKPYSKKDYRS
# [5] = target: Voltage-gated potassium channel subunit beta-2 (Rattus norvegicus) (UniProt P62483); test: KvBeta positive modulators, primary screen, biochemical, NADPH fluorescence (AID 623); settings: Recombinant KvBeta, NADPH fluorescence decrease slope, 10 min; at 10 µM; stronger effect = lower value;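 also: fluorescence intensity change per second fitted from 20 to 320 s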
# [6] = target: Alpha-2C adrenergic receptor (Homo sapiens) (UniProt P18825); test: modulators of alpha2C/GIRK thallium flux, primary screen, cell-based, HEK293 alpha2C/GIRK1/2 (AID 624;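 active = fluorescence slope after compound addition differing from the mean of all screened samples at 99.7% confidence, in either direction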;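 also: slope of fluorescence ratio to pre-addition baseline per second over 15 to 24 s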); settings: thallium flux BTC fluorescence, at 10 µM, actives lie on both sides
# Sequence of Alpha-2C adrenergic receptor (Homo sapiens) (P18825 whole entry, looked up): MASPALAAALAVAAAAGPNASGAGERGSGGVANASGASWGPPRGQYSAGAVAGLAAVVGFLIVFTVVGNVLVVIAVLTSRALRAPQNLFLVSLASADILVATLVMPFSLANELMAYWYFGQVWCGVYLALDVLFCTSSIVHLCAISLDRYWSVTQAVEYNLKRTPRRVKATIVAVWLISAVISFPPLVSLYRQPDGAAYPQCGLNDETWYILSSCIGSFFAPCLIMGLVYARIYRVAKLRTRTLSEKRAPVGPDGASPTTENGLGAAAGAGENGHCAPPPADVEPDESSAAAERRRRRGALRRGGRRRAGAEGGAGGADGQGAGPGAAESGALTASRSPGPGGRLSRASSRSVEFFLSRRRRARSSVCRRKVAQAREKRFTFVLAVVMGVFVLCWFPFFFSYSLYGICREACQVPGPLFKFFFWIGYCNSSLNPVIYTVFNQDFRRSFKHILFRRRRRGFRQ
# [7] = inhibitors of larval lipid processing in zebrafish, primary screen, whole organism, PED6 fluorescence, gall bladder and intestine (AID 686;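 active = a full or partial loss of lipid-probe fluorescence in the fish gall bladder, intestine or both, judged by eye; inactive = no fluorescence loss, or compound toxic to the fish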;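 also: larvae 5 to 7 days old with five fish per well; signal comes from phospholipase A2 cleavage of quenched PED6 carried via bile; overnight exposure to compound and PED6 before scoring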); settings: Zebrafish larvae PED6 lipid processing, fluorescence scoring; screened at 20 µM (by protocol)
# In short: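 Test system – live zebrafish larvae aged 5-7 days, whole organism · Buffer or medium – E3 fish medium · Reagent – quenched phospholipase substrate PED6, 100 nM final, ingested by larvae · Doses – 20 µM single dose · Incubation – overnight compound and PED6 incubation · Technique – visual fluorescence microscopy scoring of gall bladder, gut · Read-out basis – visual per-well fluorescence inhibition score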
# [8] = inhibitors of Sendai virus-induced IRF3 signaling, primary screen, TLR/RLR signaling modifier project, cell-based, Sendai virus stimulus, luciferase, 10K MLSCN set (AID 602276;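 active = inhibition at or above 50% at 10 µM; inactive = inhibition below 50%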;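 also: firefly luciferase from ISG56 promoter only with Renilla not read in this screen; 0% = Sendai virus plus DMSO and 100% = medium plus DMSO without virus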); settings: HEK293 RL24 IRF3 luciferase reporter, at 10 µM, stronger effect = higher value
# [9] = inhibitors of poly I:C-induced TLR3 signaling, primary screen, cell-based, poly I:C stimulus, luciferase, 10K MLSCN set (AID 602277;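 active = inhibition of the reporter signal at or above 50%; inactive = inhibition below 50%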); settings: HEK293-TLR3 RL24 IRF3 luciferase reporter, at 10 µM, stronger effect = higher value
SMILES,cell count [1],inhibition [1],inhibition of aggregation [2],nuclei count [2],inhibition [3],nuclei count [3],fluorescence slope [4],NADPH fluorescence slope [5],slope [6],outcome [7],inhibition [8],inhibition [9]
COc1ccccc1C(=O)NCC(c1cccnc1)N(C)C (centres undefined),776,-2.2% (inactive),-39.1% (inactive),112%,1.4% (inactive),122%,-0.422 (inactive),-5.3e-05 (inactive),0.00557 (inactive),inactive,10.3% (inactive),4.98% (inactive)
CCOC(=O)Nc1ccc2c(c1)N(C(=O)CCN1CCOCC1)c1ccccc1S2,313,-2.1% (inactive),32.1% (inactive),100%,3% (inactive),104%,-0.37 (inactive),-6.8e-05 (inactive),0.00608 (inactive),inactive,6.28% (inactive),18.1% (inactive)
COC(=O)CCn1nnc(-c2ccc(C)cc2)n1,390,7.6% (inactive),-4.9% (inactive),110%,-24.9% (inactive),108%,-0.341 (inactive),-4.2e-06 (inactive),0.00816 (inactive),inactive,21.3% (inactive),24.4% (inactive)
CN(C)C(=O)COc1ccc2cc(-c3ccccc3)c(=O)oc2c1,300,-4% (inactive),14.5% (inactive),89.5%,-75.1% (inactive),146%,-0.00785 (inactive),0 (inactive),0.0053 (inactive),inactive,-24.2% (inactive),98.1% (active)
COc1ccc(-c2nsc(SCC(=O)Nc3cc(C)on3)n2)cc1,245,-7% (inactive),14.4% (inactive),84.3%,50.5% (inactive),64.4%,-0.396 (inactive),-2.2e-07 (inactive),0.0058 (inactive),inactive,21.4% (inactive),17.9% (inactive)
CCN(CC)S(=O)(=O)c1cccc(-c2nnc(SCCOc3ccccc3C)o2)c1,356,0.4% (inactive),-13.5% (inactive),95.4%,3.8% (inactive),114%,-0.458 (inactive),-8e-05 (inactive),0.00732 (inactive),inactive,9.64% (inactive),-24.4% (inactive)
O=C(c1cc2nc(-c3ccco3)cc(C(F)(F)F)n2n1)N1CCN(c2ccccn2)CC1,746,-10.5% (inactive),2.8% (inactive),101%,32.7% (inactive),107%,-0.357 (inactive),-6.7e-05 (inactive),0.00309 (inactive),inactive,10.1% (inactive),-6.91% (inactive)
CCOC(=O)c1nnc2ccnn2c1N,529,6.8% (inactive),-6.1% (inactive),108%,-120% (inactive),111%,-0.448 (inactive),-0.000165 (inactive),0.00514 (inactive),inactive,8.28% (inactive),16.2% (inactive)
c1n[nH]c(SCCCCSc2ncn[nH]2)n1,512,-30.6% (inactive),-15.1% (inactive),108%,24% (inactive),113%,-0.452 (inactive),-7e-05 (inactive),0.00417 (inactive),inactive,15.9% (inactive),13% (inactive)
CCOC(=O)C1CCN(CC(=O)c2c(C)[nH]c3ccccc23)CC1,669,3.9% (inactive),-5.8% (inactive),99.6%,11.6% (inactive),102%,-0.421 (inactive),-1.5e-05 (inactive),0.00551 (inactive),inactive,-3.58% (inactive),15.2% (inactive)
CCN(C(=O)c1ccnc(C(C)(C)C)c1)c1ccccc1,334,4.4% (inactive),-6.8% (inactive),99.8%,-63.1% (inactive),128%,-0.385 (inactive),-1.8e-05 (inactive),0.0045 (inactive),inactive,13.6% (inactive),11.3% (inactive)
c1cc2c(cc1C1CCCN1)OCCCO2 (centres undefined),411,-7.9% (inactive),-16.6% (inactive),116%,-44% (inactive),116%,-0.418 (inactive),1.8e-05 (inactive),0.00434 (inactive),inactive,-9.84% (inactive),-8.78% (inactive)
COc1ccc(C(=O)NCCC(C)C)cc1S(=O)(=O)N1CCOCC1,229,-32.8% (inactive),0.6% (inactive),66.7%,25.8% (inactive),109%,-0.355 (inactive),6.5e-06 (inactive),0.00454 (inactive),inactive,17.2% (inactive),19.8% (inactive)
Cc1cc(C)nc(N2CCC(C(=O)Nc3ccc(Oc4ccccc4)cc3)CC2)n1,706,-15% (inactive),-11% (inactive),122%,-54.3% (inactive),116%,-0.432 (inactive),-5.6e-05 (inactive),0.00595 (inactive),inactive,13% (inactive),11% (inactive)
c1ccc2c(-c3nc(-c4ccncc4)no3)cccc2c1,313,-1.1% (inactive),-4.5% (inactive),88.4%,-210% (inactive),118%,-0.442 (inactive),-3.1e-05 (inactive),0.00497 (inactive),inactive,-14.2% (inactive),-43.8% (inactive)
CC(OC(=O)c1ccco1)C(=O)NCc1cccs1 (centres undefined),609,-4.4% (inactive),7.4% (inactive),83%,-95.9% (inactive),113%,-0.444 (inactive),-6e-05 (inactive),0.00449 (inactive),inactive,17.9% (inactive),25.3% (inactive)
COc1cc(-c2nc(S(=O)(=O)c3ccc(C)cc3)c(N(C)C)o2)cc(OC)c1OC,432,-6.3% (inactive),-5.1% (inactive),105%,-57% (inactive),108%,-0.386 (inactive),-9.2e-05 (inactive),0.00686 (inactive),inactive,-11.7% (inactive),-7.3% (inactive)
Cc1cccc(NC(=O)c2ccc(S(=O)(=O)N(C)C)cc2)n1,290,-5.5% (inactive),4.5% (inactive),108%,-126% (inactive),94.4%,-0.318 (inactive),-2.4e-05 (inactive),0.00507 (inactive),inactive,-11.6% (inactive),-45.9% (inactive)
CCCCOC(=O)Nc1nccs1,690,-2.6% (inactive),4.5% (inactive),116%,-53.6% (inactive),116%,-0.404 (inactive),-3.3e-05 (inactive),0.00518 (inactive),inactive,-8.28% (inactive),-28.8% (inactive)
Cc1ccc(S(=O)(=O)N2CCN(C(=O)N3CCOCC3)C2C)cc1 (centres undefined),469,7.3% (inactive),12.7% (inactive),102%,-48.1% (inactive),108%,-0.439 (inactive),-5.1e-05 (inactive),0.00556 (inactive),inactive,11.8% (inactive),45.8% (inactive)
COc1cc(CC(=O)Oc2ccc3c(c2)OCO3)cc(OC)c1OC,469,1.1% (inactive),-5.8% (inactive),112%,-79.4% (inactive),101%,-0.392 (inactive),-5.2e-05 (inactive),0.00391 (inactive),inactive,2.88% (inactive),99% (active)
Cc1nc2ccccc2nc1OCC(=O)Nc1cc(C(F)(F)F)ccc1N1CCOCC1,410,-5.6% (inactive),19.2% (inactive),85.4%,80.7% (active),113%,-0.429 (inactive),-3e-05 (inactive),0.00495 (inactive),inactive,12.4% (inactive),8.99% (inactive)
O=C(CSc1nc2ccccc2o1)N1CCN(C(=O)c2ccco2)CC1,595,-11.5% (inactive),9.6% (inactive),102%,-19.5% (inactive),99.6%,-0.376 (inactive),-5.7e-05 (inactive),0.00634 (inactive),inactive,3.77% (inactive),3.76% (inactive)
COCCNC(=O)C(c1ccc(C)o1)N(C(=O)c1snc(C(N)=O)c1N)c1ccc(C)cc1 (centres undefined),498,-3.6% (inactive),19.7% (inactive),94%,73.6% (inactive),65.5%,-0.378 (inactive),-5.3e-05 (inactive),0.00521 (inactive),inactive,12.5% (inactive),7.41% (inactive)
O=C(O)CSc1ncn[nH]1,718,-14.4% (inactive),22.9% (inactive),98.3%,-28.2% (inactive),112%,-0.454 (inactive),-4.4e-05 (inactive),0.00435 (inactive),inactive,15.3% (inactive),12.4% (inactive)
C=CCC1(O)C(=O)Nc2ccccc21 (centres undefined),585,-13.3% (inactive),-5.5% (inactive),106%,-66.6% (inactive),115%,-0.339 (inactive),-5.2e-05 (inactive),0.00522 (inactive),inactive,16.6% (inactive),18.3% (inactive)
CCOc1ccc(CCNc2nc3c(c(=O)n(C)c(=O)n3C)n2CC)cc1OCC,602,6.3% (inactive),-0.6% (inactive),89.6%,-23.5% (inactive),119%,-0.305 (inactive),3.7e-06 (inactive),0.00587 (inactive),inactive,18.8% (inactive),9% (inactive)

# From PubChem BioAssay
